Experimental data taken from ChEMBL document CHEMBL5543129, “Peptide Inhibitor Targeting the Extraterminal Domain in BRD4 Potently Suppresses Breast Cancer Both In Vitro and In Vivo” (J Med Chem, 2024).
The source made the active and inactive calls. The calls are words filed in the database; no cut-off is given here. Square brackets hold non-standard residues; d marks the D form. Peptide text beside a SMILES is read from it. Hyp = O=C(O)[C@@H]1C[C@@H](O)CN1; Ahx = NCCCCCC(=O)O

Legend:
[1] = Downregulation of JMJD6 protein expression in human MCF7 cells assessed as fold change in remaining JMJD6 level at 10 uM incubated for 24 hrs by immunoblotting analysis (reference value: 1); type: functional
How it was run: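 Cells treated with peptide (10 μM) for 24 h. Lysates in Tris/NaCl/EDTA/1% Triton X-100, run on 10% SDS-PAGE and immunoblotted with ECL detection. β-actin as loading control. Three repeats, quantified against untreated cells.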

[2] = system: MCF7; experiment: Antiproliferative activity against human MCF7 cells at 10 uM incubated for 1 week in presence of JMJD6 inhibitor by CellTiter 96 Aqueous One Solution based assay; type: functional, cell-based; conditions: time 1.0 weeks
How it was run: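 Cells seeded at 2 × 10^3/well and treated with peptide (10 μM) alone or combined with JQ1 (5 μM), iJMJD6 (10 μM) or ICI (2.5 μM), as the line states. Viability read by MTS reagent, 1 h at 37 °C, A490. Three biological repeats.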

[3] = Toxicity in BALB/c mouse xenografted with human MCF7 cells assessed as change in liver morphology at 12.5 mg/kg, ip administered every 2 days in presence of 50 mg/kg JQ1; type: organism-based; conditions: in vivo, 48 h
[4] = system: MDA-MB-231; experiment: Inhibition of colony formation in human MDA-MB-231 cells at 10 uM incubated for 2 weeks in presence of JMJD6 inhibitor by crystal violet staining based assay; type: functional, cell-based
How it was run: (§1)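 Cells are seeded at 1 × 10^3/well and treated with peptide (10 μM) for 2 weeks, alone or with JQ1 5 μM, iJMJD6 10 μM, ICI 2.5 μM, or tamoxifen 3 μM (tamoxifen-resistant lines). Colonies are stained with crystal violet, dissolved in 10% acetic acid, and read at 590 nm. Three biological repeats.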

[5] = Downregulation of c-Myc protein expression in BALB/c mouse tumor xenografted with human MCF7 cells assessed as fold change in remaining c-Myc level at 25 mg/kg, ip administered every 2 days by immunoblotting analysis; type: functional
How it was run: (§2)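 Female BALB/c nude mice (4–6 weeks) carry subcutaneous MCF7 or MDA-MB-231 grafts (5 × 10^6 cells). MCF7 mice are brushed with E2 (10–2 M) every 2 days. Dosing starts at ~50 mm3: peptide in normal saline, ip every 2 days. Tumour lysates are immunoblotted with β-actin as loading control; repeated three times.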

[6] = system: MCF7; experiment: Antitumor activity against human MCF7 cells xenografted in BALB/c nude mouse assessed as reduction in tumor weight at 12.5 mg/kg, ip administered every 2 days in presence of 12.5 mg/kg JMJD6 inhibitor; type: functional, organism-based
How it was run: (§3)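 Female BALB/c nude mice given 5 × 10^6 cells sc (MCF7 mice with E2 10^-2 M every 2 days), randomised at ~50 mm3. Peptide 12.5 mg/kg ip (saline) every 2 days, plus JQ1 50 mg/kg ip (DMSO/10% HPBCD 1:10) every 2 days or iJMJD6 12.5 mg/kg ip (DMSO/PBS 1:20). Caliper volume every 2 days; tumours weighed at the end.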

[7] = system: MDA-MB-231; experiment: Inhibition of cell migration in human MDA-MB-231 cells at 10 uM incubated for 12 hrs by inverted microscopic assay; type: functional, cell-based
How it was run: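 Cells are seeded at 5 × 10^5/well and scratched at 80–90% confluence. They are kept in serum-free medium with peptide (10 μM); partner agents are JQ1 5 μM, iJMJD6 10 μM, or ICI 2.5 μM. Wound area is imaged by inverted microscope at 0 and 12 or 24 h. Wound closure % = (A0−A1)/A0 × 100. Three biological repeats.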

[8] = system: T47D; experiment: Inhibition of colony formation in human T47D cells at 10 uM incubated for 2 weeks in presence of fulvestrant by crystal violet staining based assay; type: functional, cell-based; how it was run: as §1
[9] = Toxicity in BALB/c mouse xenografted with human MCF7 cells assessed as change in liver weight at 12.5 mg/kg, ip administered every 2 days in presence of 50 mg/kg JQ1; type: organism-based; conditions: in vivo, 48 h
[10] = Toxicity in BALB/c mouse xenografted with human MDA-MB-231 cells assessed as change in liver morphology at 12.5 mg/kg, ip administered every 2 days in presence of 50 mg/kg JQ1; type: organism-based; conditions: in vivo, 48 h
How it was run: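 Female BALB/c nude mice (4–6 weeks) carried sc MDA-MB-231 xenografts (5 × 10^6 cells) and were randomized at about 50 mm3. Peptide (12.5 mg/kg ip in saline) and JQ1 (50 mg/kg ip, DMSO/10% HPBCD 1:10) were given every 2 days, alone or combined. Body weight was recorded, and heart, liver, spleen, lung and kidney morphology and weight were assessed.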

[11] = Toxicity in BALB/c mouse xenografted with human MCF7 cells assessed as change in body weight at 12.5 mg/kg, ip administered every 2 days in presence of 12.5 mg/kg JMJD6 inhibitor; type: organism-based; conditions: in vivo, 48 h
How it was run: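 Female BALB/c nude mice carried MCF7 xenografts (5 × 10^6 cells sc, E2 10–2 M brushed every 2 days) and were randomized at about 50 mm3. Peptide was given at 12.5 mg/kg ip every 2 days, and iJMJD6 (DMSO/PBS 1:20) at 12.5 mg/kg ip every other day, alone or combined. Body and organ weights were recorded.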

[12] = Toxicity in BALB/c mouse xenografted with human MCF7 cells assessed as change in heart weight at 12.5 mg/kg, ip administered every 2 days in presence of 50 mg/kg JQ1; type: organism-based; conditions: in vivo, 48 h
[13] = system: Mus musculus; experiment: Downregulation of JMJD6 mRNA expression in BALB/c mouse tumor xenografted with human MDA-MB-231 cells at 25 mg/kg, ip administered every 2 days by RT-qPCR analysis; type: functional, organism-based
[14] = system: MDA-MB-231; experiment: Inhibition of colony formation in human MDA-MB-231 cells at 10 uM incubated for 2 weeks in presence of 5 uM JQ1 by crystal violet staining based assay; type: functional, cell-based; how it was run: as §1
[15] = Downregulation of c-Myc protein expression in BALB/c mouse tumor xenografted with human MDA-MB-231 cells assessed as fold change in remaining c-Myc level at 25 mg/kg, ip administered every 2 days by immunoblotting analysis; type: functional; how it was run: as §2
[16] = system: T47D; experiment: Inhibition of colony formation in human T47D cells at 10 uM incubated for 2 weeks in presence of tamoxifen by crystal violet staining based assay; type: functional, cell-based; how it was run: as §1
[17] = system: T47D; experiment: Antiproliferative activity against human T47D cells at 10 uM incubated for 1 week in presence of fulvestrant by CellTiter 96 Aqueous One Solution based assay; type: functional, cell-based; conditions: time 1.0 weeks
[18] = system: MDA-MB-231; experiment: Downregulation of CCND1 gene expression in human MDA-MB-231 cells at 10 uM incubated for 6 hrs by RT-qPCR analysis; type: functional, cell-based
How it was run: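 Cells treated with peptide (10 μM) for 6 h; c-Myc, N-myc and CCND1 mRNA measured by RT-qPCR. Three biological repeats.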

[19] = system: MDA-MB-231; experiment: Antitumor activity against human MDA-MB-231 cells xenografted in BALB/c nude mouse assessed as reduction in tumor volume at 12.5 mg/kg, ip administered every 2 days in presence of 50 mg/kg JQ1; type: functional, organism-based; how it was run: as §3
[20] = system: Mus musculus; experiment: Downregulation of BRD4 mRNA expression in BALB/c mouse tumor xenografted with human MCF7 cells at 25 mg/kg, ip administered every 2 days by RT-qPCR analysis; type: functional, organism-based

Compound	fold change (FC) [1]	Activity [2]	Activity [3]	inhibition [4]	fold change (FC) [5]	Activity [6]	inhibition [7]	inhibition [8]	Activity [9]	Activity [10]	Activity [11]	Activity [12]	Activity [13]	inhibition [14]	fold change (FC) [15]	inhibition [16]	Activity [17]	Activity [18]	Activity [19]	Activity [20]
H-YGRKKRRQRRRRNQKFKCGE-OH	0.91	Active	Non-Toxic	Active	0.27	Active	Active	Active	Non-Toxic	Non-Toxic	Non-Toxic	Non-Toxic	inactive	Active	0.22	Active	Active	Active	Active	inactive
CC[C@H](C)[C@H](NC(=O)[C@H](Cc1ccc(O)cc1)NC(=O)[C@@H]1C[C@@H](O)CN1C(=O)[C@H](C)NC(=O)[C@@H](NC(=O)CCCCCNC(=O)[C@H](CCC(=O)O)NC(=O)CNC(=O)[C@H](CS)NC(=O)[C@H](CCCCN)NC(=O)[C@H](Cc1ccccc1)NC(=O)[C@H](CCCCN)NC(=O)[C@H](CCC(N)=O)NC(=O)[C@H](CC(N)=O)NC(=O)[C@H](CCCNC(=N)N)NC(=O)[C@H](CCCNC(=N)N)NC(=O)[C@H](CCCNC(=N)N)NC(=O)[C@H](CCCNC(=N)N)NC(=O)[C@H](CCC(N)=O)NC(=O)[C@H](CCCNC(=N)N)NC(=O)[C@H](CCCNC(=N)N)NC(=O)[C@H](CCCCN)NC(=O)[C@H](CCCCN)NC(=O)[C@H](CCCNC(=N)N)NC(=O)CNC(=O)[C@@H](N)Cc1ccc(O)cc1)[C@@H](C)CC)C(=O)O (H-YGRKKRRQRRRRNQKFKCGE[Ahx]IA[Hyp]YI-OH)	0.5	Active	Non-Toxic	Active	0.38	Active	Active	Active	Non-Toxic	Non-Toxic	Non-Toxic	Non-Toxic	inactive	Active	0.44	Active	Active	Active	Active	inactive
